Molecular target: T1, Nitric oxide synthase, inducible (Mus musculus, UniProt P29477)
T1 sequence (P29477 whole entry): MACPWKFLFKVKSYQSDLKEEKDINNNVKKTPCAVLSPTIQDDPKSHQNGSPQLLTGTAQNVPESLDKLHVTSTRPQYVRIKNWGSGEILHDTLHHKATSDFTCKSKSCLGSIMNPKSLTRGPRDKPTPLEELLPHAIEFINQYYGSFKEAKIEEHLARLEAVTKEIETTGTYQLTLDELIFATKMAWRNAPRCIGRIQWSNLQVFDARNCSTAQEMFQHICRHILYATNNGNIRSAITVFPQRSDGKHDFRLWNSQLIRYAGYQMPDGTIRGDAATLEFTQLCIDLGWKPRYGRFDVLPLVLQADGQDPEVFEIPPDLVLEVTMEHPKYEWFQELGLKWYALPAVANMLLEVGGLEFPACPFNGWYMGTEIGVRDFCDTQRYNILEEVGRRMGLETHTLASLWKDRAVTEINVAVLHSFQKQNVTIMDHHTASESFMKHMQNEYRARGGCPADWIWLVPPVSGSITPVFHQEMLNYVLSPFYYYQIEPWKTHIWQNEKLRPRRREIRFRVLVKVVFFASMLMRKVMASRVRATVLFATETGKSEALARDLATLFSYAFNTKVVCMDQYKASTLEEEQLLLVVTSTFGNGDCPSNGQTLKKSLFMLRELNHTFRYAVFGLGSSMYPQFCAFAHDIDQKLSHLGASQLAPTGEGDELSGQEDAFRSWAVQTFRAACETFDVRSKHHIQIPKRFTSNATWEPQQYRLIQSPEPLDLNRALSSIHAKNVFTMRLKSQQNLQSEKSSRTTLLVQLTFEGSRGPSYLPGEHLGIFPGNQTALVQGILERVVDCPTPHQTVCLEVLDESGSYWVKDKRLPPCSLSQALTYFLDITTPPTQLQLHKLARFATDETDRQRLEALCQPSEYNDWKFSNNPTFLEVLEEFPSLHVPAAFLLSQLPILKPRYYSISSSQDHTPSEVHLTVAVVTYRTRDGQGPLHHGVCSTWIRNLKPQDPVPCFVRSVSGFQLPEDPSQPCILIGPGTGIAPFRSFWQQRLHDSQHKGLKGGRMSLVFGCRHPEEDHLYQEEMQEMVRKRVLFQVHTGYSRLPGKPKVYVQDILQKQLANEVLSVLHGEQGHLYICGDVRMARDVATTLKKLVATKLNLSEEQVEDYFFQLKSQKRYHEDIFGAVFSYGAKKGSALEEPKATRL
Test: Inhibition of iNOS induction in mouse RAW264.7 cells assessed as NO production
Procedure, shortened: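 RAW 264.7 cells seeded at 8 × 10⁴ per well in DMEM/10% FBS and grown 2 days. Then exposed to LPS with compound or DMSO for 20 h. Supernatant nitrite measured by Griess reaction (sulfanilamide/NED) at 550 nm minus 620 nm background, quantified against a sodium nitrite standard curve. At least four experiments in triplicate.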

SMILES | IC50 [µM]
COc1cc(C=CC(=O)CC(=O)C=Cc2ccc(O)c(OC)c2)ccc1O | 0.8
CC(C)(C)C1=NN(c2ccc(Cl)cc2)C(c2ccc(O)cc2)C1 (stereo not given) | 7.5
Oc1ccc(C2CC(c3cccs3)=NN2c2ccc(C(F)(F)F)cc2)cc1 (stereo not given) | 2.4
CC(C)(C)C1=NN(c2cccc(Cl)c2)C(c2ccc(F)c(O)c2)C1 (stereo not given) | 4.6
Oc1ccc(C2CC(c3cccs3)=NN2c2ccc(Br)cc2)cc1 (stereo not given) | 3.4

— BindingDB's records for doi:10.1021/jm500521n (Saarland University, 2014)
